Experimental findings from ChEMBL document CHEMBL1155539, “Discovery of 4-[1-[([1-[4-(trifluoromethyl)benzyl]-1H-indol-7-yl]carbonyl)amino]cyclopropyl]benzoic acid (MF-766), a highly potent and selective EP4 antagonist for treating inflammatory pain” (Bioorg Med Chem Lett, 2010) are described below.

The target of data set [1] is T1, Prostaglandin E2 receptor EP4 subtype (Homo sapiens, UniProt P35408). Description: Displacement of [3H]PGE2 from human prostanoid EP4 receptor expressed in HEK293-EBNA cells after 60 mins by scintillation counting in presence of 10% human serum. Format: cell-based. On the technique in general: Displacement assays read how much labelled ligand stays bound in the presence of the test substance.

Data set [2] concerns the target T2, Prostaglandin D2 receptor (Homo sapiens, UniProt Q13258).
T2 sequence (Q13258 whole entry): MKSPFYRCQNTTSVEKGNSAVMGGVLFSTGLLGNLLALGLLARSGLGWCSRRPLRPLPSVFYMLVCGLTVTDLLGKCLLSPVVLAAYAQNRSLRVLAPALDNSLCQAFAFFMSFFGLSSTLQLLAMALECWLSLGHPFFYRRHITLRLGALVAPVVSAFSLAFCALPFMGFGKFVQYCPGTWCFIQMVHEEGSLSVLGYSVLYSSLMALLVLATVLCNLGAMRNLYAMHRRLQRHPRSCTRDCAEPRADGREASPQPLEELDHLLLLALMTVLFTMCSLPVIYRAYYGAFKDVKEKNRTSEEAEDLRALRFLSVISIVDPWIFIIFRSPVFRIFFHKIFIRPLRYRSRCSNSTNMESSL
Description: Displacement of [3H]PGD2 from human Prostanoid DP1 receptor expressed in HEK293-EBNA cells after 60 mins by scintillation counting. The data set is classed as cell-based.

The subject of data set [3] is Rattus norvegicus. Briefly: Antiinflammatory activity in rat assessed as inhibition of complete Freund's adjuvant-induced paw swelling administered daily once 9 days after adjuvant challenge measured on day 18. The data set is classed as functional. The conditions noted are these: read-out: ED50. The method, boiled down:
(§1)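 Rat adjuvant-induced arthritis model with daily dosing in mg/kg/day. Dose groups were 0, 0.001, 0.01, 0.1 and 1 mg/kg, plus a non-AIA control group. Primary and secondary paw swelling were scored as % inhibition relative to vehicle-treated arthritic rats, and ED50 was estimated from the dose–response.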

Data set [4] can be described thus: Metabolic stability in dog hepatocytes. The data set is classed as ADME, cell-based, Canis lupus familiaris, Hepatocyte.
The target in data set [5] is Prostaglandin E2 receptor EP2 subtype (Homo sapiens, UniProt P43116). Description: Displacement of [3H]PGE2 from human prostanoid EP2 receptor expressed in HEK293-EBNA cells after 60 mins by scintillation counting. The data set is classed as cell-based.
Data set [6] concerns the target Prostaglandin F2-alpha receptor (Homo sapiens, UniProt P43088). Description: Displacement of [3H]PGF2alpha from human prostanoid FP receptor expressed in HEK293-EBNA cells after 60 mins by scintillation counting. The data set is classed as cell-based.
A short description of data set [7]: Elimination half life in Beagle dog at 1 mg/kg, iv and 4 mg/kg, po. The conditions noted are these: in vivo, read-out: beta t1/2 (converted).
In data set [8] the test system is Rattus norvegicus. Briefly: Antiinflammatory activity in rat assessed as inhibition of complete Freund's adjuvant-induced secondary paw swelling administered daily once 9 days after adjuvant challenge measured on day 18. The data set is classed as functional. The method, boiled down: as §1
Data set [9] is described as follows: Drug level in complete Freund's adjuvant challenged rat administered daily once 9 days after adjuvant challenge measured on day 18 after 24 hrs post dose. The data set is classed as ADME, organism-based. To be noted: in vivo, read-out: Drug uptake. The method, boiled down: (§2)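 In a separate rat AIA experiment with daily dosing, plasma drug levels were measured 2 h and 24 h after the final dose.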

In data set [10] the test system is Canis familiaris. Description: Bioavailability in Beagle dog at 1 mg/kg, iv and 4 mg/kg, po. To be noted: in vivo.
Data set [11] deals with Hepatocyte. Briefly: Metabolic stability in human hepatocytes. The data set is classed as ADME, cell-based.
Data set [12] can be described thus: Bioavailability in Sprague-Dawley rat at 5 mg/kg, iv and 20 mg/kg, po. Format: ADME, organism-based. To be noted: in vivo. Summed up: (§3)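 Sprague-Dawley rats dosed iv at 5 mg/kg and po at 20 mg/kg. The iv group was n = 2 males given the free acid in 60% PEG 200 at 1 mL/kg. PK parameters were derived from plasma levels.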
Data set [13] can be described thus: Elimination half life in Sprague-Dawley rat at 5 mg/kg, iv and 20 mg/kg, po. Format: ADME, organism-based. The conditions noted are these: in vivo, read-out: beta t1/2 (converted). Summed up: as §3
Data set [14] has as its target T1, Prostaglandin E2 receptor EP4 subtype. Description: Antagonist activity at human prostanoid EP4 receptor expressed in HEK293 cells assessed as inhibition of PGE2-induced cAMP accumulation by scintillation proximity assay in presence of 10% human serum. Format: functional, cell-based.
Data set [15] in a line: Drug level in complete Freund's adjuvant challenged rat administered daily once 9 days after adjuvant challenge measured on day 18 after 2 hrs post dose. To be noted: in vivo, read-out: Drug uptake. The data set is classed as ADME, organism-based. The method, boiled down: as §2
Data set [16] deals with Hepatocyte. Description: Oxidative metabolism in rat hepatocytes assessed as protein covalent binding after 2 hrs. The data set is classed as ADME, cell-based. The method, boiled down: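 [3H]-labelled compound incubated with fresh rat or human hepatocytes for 2 h. Covalent protein binding was expressed as pmol-equiv/mg protein, and samples were checked for tritium loss by HPLC with radiometric detection.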

Data set [17] addresses Prostacyclin receptor (Homo sapiens, UniProt P43119). Briefly: Displacement of [3H]iloprost from human prostanoid IP receptor expressed in HEK293-EBNA cells after 60 mins by scintillation counting. Format: cell-based.
Data set [18] concerns the target T3, Prostaglandin E2 receptor EP3 subtype (Homo sapiens, UniProt P43115).
T3 sequence (P43115 whole entry): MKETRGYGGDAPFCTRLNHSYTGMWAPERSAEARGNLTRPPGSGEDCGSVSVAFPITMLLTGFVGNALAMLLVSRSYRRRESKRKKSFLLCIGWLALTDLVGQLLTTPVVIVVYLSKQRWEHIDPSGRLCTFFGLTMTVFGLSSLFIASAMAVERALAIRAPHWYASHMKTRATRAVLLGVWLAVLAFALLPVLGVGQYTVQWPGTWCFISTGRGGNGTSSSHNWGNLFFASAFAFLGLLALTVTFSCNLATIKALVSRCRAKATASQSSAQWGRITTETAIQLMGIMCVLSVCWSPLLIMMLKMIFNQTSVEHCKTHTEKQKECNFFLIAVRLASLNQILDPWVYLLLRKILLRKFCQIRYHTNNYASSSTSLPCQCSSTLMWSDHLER
Briefly: Displacement of [3H]PGE2 from human prostanoid EP3 receptor expressed in HEK293-EBNA cells after 60 mins by scintillation counting. Format: cell-based.

Data set [19] has as its system Canis familiaris. Description: AUC (0 to 24 hrs) in Beagle dog at 4 mg/kg, po. The conditions noted are these: in vivo.
Data set [20] relates to Hepatocyte. Briefly: Metabolic stability in rat hepatocytes. Format: ADME, cell-based.
Data set [21] relates to Rattus norvegicus. Description: Antiinflammatory activity in rat assessed as inhibition of complete Freund's adjuvant-induced secondary paw swelling at 0.001 to 1 mg/kg administered daily once 9 days after adjuvant challenge measured on day 18. Format: functional. The arrangement: scale not given: the % may be the effect or the level left. The conditions noted are these: dose mg/kg 0.001-1. Summed up:
as §1

Data set [22] can be described thus: Volume of distribution in Sprague-Dawley rat at 5 mg/kg, iv and 20 mg/kg, po. Format: ADME, organism-based. To be noted: in vivo. Summed up: as §3
For data set [23], the system named is Rattus norvegicus. Description: Antiinflammatory activity in rat assessed as inhibition of complete Freund's adjuvant-induced primary paw swelling at 0.001 to 1 mg/kg administered daily once 9 days after adjuvant challenge measured on day 18. Format: functional. Set-up: scale not given: the % may be the effect or the level left. To be noted: dose mg/kg 0.001-1. Summed up:
as §1

T1 sequence (P35408 whole entry): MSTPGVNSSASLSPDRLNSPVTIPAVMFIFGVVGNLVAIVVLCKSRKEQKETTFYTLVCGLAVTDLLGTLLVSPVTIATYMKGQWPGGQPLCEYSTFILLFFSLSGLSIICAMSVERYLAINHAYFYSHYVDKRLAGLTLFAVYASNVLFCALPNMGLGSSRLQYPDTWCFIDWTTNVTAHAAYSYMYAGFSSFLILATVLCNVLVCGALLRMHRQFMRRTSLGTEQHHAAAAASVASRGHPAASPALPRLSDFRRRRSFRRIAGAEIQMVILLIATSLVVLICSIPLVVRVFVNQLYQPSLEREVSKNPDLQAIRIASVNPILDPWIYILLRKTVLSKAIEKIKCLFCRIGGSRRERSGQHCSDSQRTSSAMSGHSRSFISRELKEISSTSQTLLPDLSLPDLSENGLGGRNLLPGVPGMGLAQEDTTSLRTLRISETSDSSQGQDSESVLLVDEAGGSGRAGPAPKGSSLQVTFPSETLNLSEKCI
Sequence of Prostaglandin F2-alpha receptor (P43088 whole entry): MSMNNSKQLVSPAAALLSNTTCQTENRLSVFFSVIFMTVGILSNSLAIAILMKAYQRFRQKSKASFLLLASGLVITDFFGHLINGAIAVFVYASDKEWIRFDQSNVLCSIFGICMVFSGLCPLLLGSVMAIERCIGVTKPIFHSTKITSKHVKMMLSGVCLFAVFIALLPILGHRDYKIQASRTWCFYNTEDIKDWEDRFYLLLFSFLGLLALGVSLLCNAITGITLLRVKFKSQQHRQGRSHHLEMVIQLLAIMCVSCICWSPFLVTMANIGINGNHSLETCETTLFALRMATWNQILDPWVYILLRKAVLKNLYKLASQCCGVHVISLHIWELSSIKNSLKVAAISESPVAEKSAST
Sequence of Prostaglandin E2 receptor EP2 subtype (P43116 whole entry): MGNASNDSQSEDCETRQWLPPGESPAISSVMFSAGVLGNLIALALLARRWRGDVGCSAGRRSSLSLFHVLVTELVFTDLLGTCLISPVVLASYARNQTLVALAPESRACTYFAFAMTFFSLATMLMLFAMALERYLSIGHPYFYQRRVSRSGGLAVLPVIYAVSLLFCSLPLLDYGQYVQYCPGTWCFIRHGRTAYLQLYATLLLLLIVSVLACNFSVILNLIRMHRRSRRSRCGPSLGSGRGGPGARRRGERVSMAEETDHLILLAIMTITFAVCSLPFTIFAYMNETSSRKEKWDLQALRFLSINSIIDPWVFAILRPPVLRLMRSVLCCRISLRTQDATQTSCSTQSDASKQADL
Sequence of Prostacyclin receptor (P43119 whole entry): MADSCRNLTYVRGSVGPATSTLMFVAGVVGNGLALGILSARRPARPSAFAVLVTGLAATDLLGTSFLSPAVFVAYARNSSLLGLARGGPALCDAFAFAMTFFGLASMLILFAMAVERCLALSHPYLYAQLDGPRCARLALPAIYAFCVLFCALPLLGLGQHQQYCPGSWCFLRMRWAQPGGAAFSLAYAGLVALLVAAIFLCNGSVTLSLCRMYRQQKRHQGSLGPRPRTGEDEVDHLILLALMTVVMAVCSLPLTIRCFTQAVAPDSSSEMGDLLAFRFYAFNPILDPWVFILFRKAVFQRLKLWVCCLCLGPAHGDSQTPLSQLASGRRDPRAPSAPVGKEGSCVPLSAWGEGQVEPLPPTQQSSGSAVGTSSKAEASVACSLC

As to `O=C(O)c1ccc(C2(NC(=O)c3cccc4ccn(Cc5ccc(C(F)(F)F)cc5)c34)CC2)cc1`, the Ki in [1] was 0.00034 µM; in [2] it was 1.65 µM; in data set [5], 8 µM; in data set [6], 6.4 µM; in data set [17], over 22 µM; in data set [18], 7.4 µM. Besides, the ED50 in data set [3] stood at 0.004 mg/kg/day. Moreover, the Stability entry in data set [4], in data set [11] and in data set [20] was “Stable” throughout. Also, the figures for the half-life in data set [7] and in [13] were 2.6 h and 4.6 h, respectively. Also, the ED100 in data set [8] is listed as 0.025 mg/kg/day. Besides, the concentration at 24 h in data set [9] stood at 3.1 nM. The compound further returned a F in [10] of 74%. In data set [12], this compound returned a bioavailability of 86%. Besides, the IC50 in data set [14] came to 0.0018 µM. Further, in [15], the concentration at 2 h came out at 28 nM. Moreover, the results for the Activity in [16], in [21] and in data set [23] were 61 pmolequiv/mg, 100% and 70%, respectively. In [19], this compound yielded an AUC of 15 µM·h. In [22], this compound registered a Vd of 1 L/kg.

The term Ki denotes the equilibrium dissociation constant of an inhibitor or competing ligand from its target. Broadly, the ED50 is the dose at which the effect has come halfway, by size or by number of responders. Usually bioavailability stands for dose-corrected exposure relative to a reference, in per cent. For orientation: IC50 means the concentration that inhibits the measured activity by half. As a reminder, the AUC is concentration integrated over time.
